Assay results reported in ChEMBL document CHEMBL1148329, “Synthesis and structure-activity studies on N-[5-(1H-imidazol-4-yl)-5,6,7,8-tetrahydro-1-naphthalenyl]methanesulfonamide, an imidazole-containing alpha(1A)-adrenoceptor agonist” (J Med Chem, 2004).

What was measured:
[1] = Selectivity is ratio of efficacy of Alpha-1D to that of alpha-1A adrenoceptor; format: functional
[2] = target: T1, Alpha-1D adrenergic receptor (Rattus norvegicus) (UniProt P23944); assay: Functional agonism of the compounds to constrict tissue containing the alpha-1D adrenergic receptor in rat aorta; format: tissue-based
T1 sequence (whole entry): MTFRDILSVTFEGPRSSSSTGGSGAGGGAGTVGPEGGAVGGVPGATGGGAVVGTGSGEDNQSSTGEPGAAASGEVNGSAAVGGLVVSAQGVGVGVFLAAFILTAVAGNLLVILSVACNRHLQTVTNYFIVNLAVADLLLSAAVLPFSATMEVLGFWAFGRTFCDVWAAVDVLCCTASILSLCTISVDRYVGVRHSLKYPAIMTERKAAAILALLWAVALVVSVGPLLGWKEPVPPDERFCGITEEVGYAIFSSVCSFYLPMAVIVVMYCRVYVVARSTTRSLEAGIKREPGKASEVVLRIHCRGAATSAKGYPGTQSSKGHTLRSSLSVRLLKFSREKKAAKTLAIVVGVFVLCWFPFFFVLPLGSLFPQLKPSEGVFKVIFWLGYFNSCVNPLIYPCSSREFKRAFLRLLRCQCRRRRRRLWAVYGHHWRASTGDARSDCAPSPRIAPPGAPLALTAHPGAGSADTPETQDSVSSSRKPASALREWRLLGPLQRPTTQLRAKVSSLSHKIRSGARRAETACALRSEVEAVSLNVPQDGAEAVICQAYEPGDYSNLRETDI
Outline: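 Agonist dose–response curves were run on isolated tissue: rabbit urethra for α1A, rat spleen for α1B, and rat aorta for α1D.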

[3] = target: T2, Alpha-1A adrenergic receptor (Rattus norvegicus, UniProt P43140); assay: In vitro binding affinity towards alpha-1A adrenergic receptor of rat submaxillary gland in radioligand binding assay
T2 sequence (P43140 whole entry): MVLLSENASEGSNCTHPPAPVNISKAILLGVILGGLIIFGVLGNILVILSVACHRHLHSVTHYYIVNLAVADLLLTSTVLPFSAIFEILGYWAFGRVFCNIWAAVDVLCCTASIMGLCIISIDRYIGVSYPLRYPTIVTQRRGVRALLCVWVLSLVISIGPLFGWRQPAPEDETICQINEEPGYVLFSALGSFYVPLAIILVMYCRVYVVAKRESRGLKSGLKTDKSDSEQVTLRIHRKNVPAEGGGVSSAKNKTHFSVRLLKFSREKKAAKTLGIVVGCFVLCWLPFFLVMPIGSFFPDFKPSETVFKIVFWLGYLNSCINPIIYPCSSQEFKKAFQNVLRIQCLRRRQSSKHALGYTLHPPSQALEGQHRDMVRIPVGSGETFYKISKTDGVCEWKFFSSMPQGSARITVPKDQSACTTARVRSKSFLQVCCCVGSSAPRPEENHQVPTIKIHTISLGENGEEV
Outline: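 Radioligand binding at α1 subtypes: α1A from rat submaxillary gland, α1B hamster clone, α1D rat clone. Run essentially per an earlier method.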

[4] = target: T3, Alpha-2A adrenergic receptor (Rattus norvegicus) (UniProt P22909); conditions: Vas deferens
T3 sequence (whole entry): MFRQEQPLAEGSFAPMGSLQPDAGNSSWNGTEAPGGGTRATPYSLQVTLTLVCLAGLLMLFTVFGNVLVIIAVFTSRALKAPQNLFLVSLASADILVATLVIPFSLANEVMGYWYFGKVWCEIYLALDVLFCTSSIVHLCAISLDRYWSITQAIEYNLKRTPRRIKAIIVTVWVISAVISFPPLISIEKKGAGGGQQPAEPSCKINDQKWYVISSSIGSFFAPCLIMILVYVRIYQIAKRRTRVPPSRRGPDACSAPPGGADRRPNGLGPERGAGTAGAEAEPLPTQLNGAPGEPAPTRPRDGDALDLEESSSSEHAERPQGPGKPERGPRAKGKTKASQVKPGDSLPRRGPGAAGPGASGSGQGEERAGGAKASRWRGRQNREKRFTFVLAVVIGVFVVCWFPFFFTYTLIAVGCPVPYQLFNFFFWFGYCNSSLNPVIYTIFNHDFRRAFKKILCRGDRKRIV

[5] = target: T4, Alpha-1B adrenergic receptor (Rattus norvegicus) (UniProt P15823); assay: Efficacy relative to phenylephrine (PE) to constrict tissue containing the alpha-1B adrenergic receptor in rat spleen; format: functional, tissue-based
T4 sequence (whole entry): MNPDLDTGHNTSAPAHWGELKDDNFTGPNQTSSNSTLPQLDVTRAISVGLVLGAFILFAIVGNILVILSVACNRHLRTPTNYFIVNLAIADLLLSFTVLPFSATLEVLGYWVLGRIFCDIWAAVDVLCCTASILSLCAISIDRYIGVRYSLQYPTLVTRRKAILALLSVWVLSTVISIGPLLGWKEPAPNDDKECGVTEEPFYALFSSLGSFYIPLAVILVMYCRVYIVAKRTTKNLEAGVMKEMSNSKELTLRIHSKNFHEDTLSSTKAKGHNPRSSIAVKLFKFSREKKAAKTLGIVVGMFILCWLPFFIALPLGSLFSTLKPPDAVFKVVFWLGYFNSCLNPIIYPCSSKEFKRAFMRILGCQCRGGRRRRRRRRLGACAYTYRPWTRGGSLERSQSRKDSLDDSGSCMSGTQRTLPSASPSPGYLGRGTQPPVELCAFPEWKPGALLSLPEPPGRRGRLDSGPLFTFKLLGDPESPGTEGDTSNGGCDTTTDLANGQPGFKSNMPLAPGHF

Structure (SMILES) | Selectivity [1] | pD2 [2] | also measured
COc1ccc(OC)c(C(O)CN)c1 (stereo not drawn) [DESGLYMIDODRINE] | 1 | 5.73 | 
O=S(=O)(CC(F)(F)F)Nc1cccc2c1CCCC2c1c[nH]cn1 (single isomer, unassigned; (+)) |  |  | Log Ki [3]: -6.91
CC(N)C(O)c1ccccc1 (stereo not drawn) [PHENYLPROPANOLAMINE] | 0.2 | 4.12 | pD2 [4]: 5.17; Ki [3]: 9.77 µM
CN(c1cccc2c1CCCC2c1c[nH]cn1)S(C)(=O)=O (stereo not drawn) |  |  | Efficacy [5]: 21
